Laboratory results published in ChEMBL document CHEMBL1149815, “New amido derivatives as potential BKCa potassium channel activators. XI” (Eur J Med Chem, 2008).

Legend:
Type in all cases: tissue-based
[1] = target: Calcium-activated potassium channel subunit alpha-1 (Rattus norvegicus) (UniProt Q62976); experiment: (§1) Induction of BK channel mediated vasorelaxation activity in Kcl-induced contraction in Wistar rat aorta
Method in brief: (§2)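 Endothelium-denuded thoracic aortic rings from male normotensive Wistar rats (250-350 g), equilibrated 60 min. Denudation was confirmed by acetylcholine relaxation below 10% of KCl tone. Rings were precontracted with 20 mM KCl; at plateau, 3-fold increasing concentrations were added cumulatively. Efficacy was maximal relaxation as % of KCl tone. pIC50 was -log molar concentration halving tone, not derived if efficacy was below 50%. 5-10 experiments.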

[2] = target: Calcium-activated potassium channel subunit alpha-1 (Rattus norvegicus, UniProt Q62976); experiment: as §1; method in brief: as §2
[3] = target: Calcium-activated potassium channel subunit alpha-1 (Rattus norvegicus) (UniProt Q62976); experiment: Induction of BK channel mediated vasorelaxation activity in Kcl-induced contraction in Wistar rat aorta in presence of IbTX; method in brief: as §2

Sequence of Calcium-activated potassium channel subunit alpha-1 (Q62976 whole entry): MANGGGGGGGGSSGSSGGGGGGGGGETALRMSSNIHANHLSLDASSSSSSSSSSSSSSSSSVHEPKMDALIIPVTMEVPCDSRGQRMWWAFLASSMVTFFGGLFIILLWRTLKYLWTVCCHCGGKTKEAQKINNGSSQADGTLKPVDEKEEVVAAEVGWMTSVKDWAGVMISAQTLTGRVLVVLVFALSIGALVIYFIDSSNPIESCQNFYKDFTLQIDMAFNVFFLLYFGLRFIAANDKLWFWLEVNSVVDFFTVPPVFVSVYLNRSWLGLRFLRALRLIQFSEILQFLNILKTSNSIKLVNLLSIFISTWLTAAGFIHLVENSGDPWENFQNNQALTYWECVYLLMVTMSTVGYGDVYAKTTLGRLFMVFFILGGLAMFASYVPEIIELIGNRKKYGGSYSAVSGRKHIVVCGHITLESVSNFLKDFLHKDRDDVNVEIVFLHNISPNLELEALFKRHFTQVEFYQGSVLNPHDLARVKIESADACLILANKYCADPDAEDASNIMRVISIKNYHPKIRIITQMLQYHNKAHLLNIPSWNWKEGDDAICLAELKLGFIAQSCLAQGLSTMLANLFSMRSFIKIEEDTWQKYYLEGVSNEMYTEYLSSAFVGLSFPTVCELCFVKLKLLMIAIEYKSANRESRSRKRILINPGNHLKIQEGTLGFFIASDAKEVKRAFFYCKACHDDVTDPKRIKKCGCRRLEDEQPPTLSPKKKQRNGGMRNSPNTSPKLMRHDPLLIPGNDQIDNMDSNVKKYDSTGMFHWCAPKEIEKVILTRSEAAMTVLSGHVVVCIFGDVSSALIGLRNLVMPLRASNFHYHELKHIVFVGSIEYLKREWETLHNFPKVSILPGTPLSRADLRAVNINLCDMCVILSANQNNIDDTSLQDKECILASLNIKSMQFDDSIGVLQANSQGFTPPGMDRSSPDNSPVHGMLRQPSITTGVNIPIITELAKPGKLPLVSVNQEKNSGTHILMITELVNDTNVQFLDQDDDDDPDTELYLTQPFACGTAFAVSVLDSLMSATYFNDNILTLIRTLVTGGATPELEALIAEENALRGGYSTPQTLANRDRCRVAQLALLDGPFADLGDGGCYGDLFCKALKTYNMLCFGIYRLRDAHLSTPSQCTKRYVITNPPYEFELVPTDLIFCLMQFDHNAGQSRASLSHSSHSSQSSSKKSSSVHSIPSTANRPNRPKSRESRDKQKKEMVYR
Sequence of Calcium-activated potassium channel subunit alpha-1 (Rattus norvegicus) (Q62976 whole entry): as above

Emax [1] | IC50 [2] | Emax [3] | Compound
25% | – | – | COc1ccccc1CC(=O)NCc1ccccc1
79% | 22.9 µM | – | O=C(Cc1ccccc1O)Nc1ccc([N+](=O)[O-])cc1
37% | – | – | COc1ccccc1CC(=O)Nc1cc(Cl)ccc1O
40% | – | – | COc1ccccc1CNC(=O)Cc1ccccc1O
55% | 27.5 µM | – | O=C(Cc1ccccc1C(F)(F)F)Nc1ccccc1F
33% | – | – | O=C(Cc1ccccc1O)NCc1ccccc1
16% | – | – | COc1ccccc1CNC(=O)c1ccccc1OC
47% | – | – | O=C(NCc1ccccc1)c1ccccc1O
22% | – | – | COc1ccccc1CNC(=O)Cc1ccccc1OC
29% | – | – | COc1ccccc1CC(=O)Nc1ccc([N+](=O)[O-])cc1
50% | – | – | O=C(Cc1ccccc1C(F)(F)F)Nc1cc(Cl)ccc1O
21% | – | – | COc1ccccc1CC(=O)Nc1cc([N+](=O)[O-])ccc1OC
82% | 18.2 µM | – | COc1ccc([N+](=O)[O-])cc1NC(=O)Cc1ccccc1O
43% | – | – | O=C(Cc1ccccc1O)Nc1ccccc1F
47% | – | – | O=C(NCc1ccccc1[N+](=O)[O-])c1ccccc1O
40% | – | – | O=C(Cc1ccccc1O)NCc1ccccc1[N+](=O)[O-]
84% | 20 µM | 32% | Cc1cc([N+](=O)[O-])ccc1NC(=O)Cc1ccccc1O
– | 4.37 µM | – | O=c1[nH]c2cc(C(F)(F)F)ccc2n1-c1cc(C(F)(F)F)ccc1O
23% | – | – | COc1ccccc1C(=O)NCc1ccccc1
40% | – | – | O=C(Cc1ccccc1O)Nc1ccccc1
61% | 24.5 µM | – | COc1ccccc1CC(=O)Nc1cc(C)ccc1O
29% | – | – | COc1ccccc1C(=O)NCc1ccccc1[N+](=O)[O-]
28% | – | – | COc1ccccc1CC(=O)Nc1ccccc1F
